Columns and labels:
Details in all cases: stereoisomer not certain
UniProt Q8VGU3 = target: T1, UniProt Q8VGU3
T1 sequence (whole entry): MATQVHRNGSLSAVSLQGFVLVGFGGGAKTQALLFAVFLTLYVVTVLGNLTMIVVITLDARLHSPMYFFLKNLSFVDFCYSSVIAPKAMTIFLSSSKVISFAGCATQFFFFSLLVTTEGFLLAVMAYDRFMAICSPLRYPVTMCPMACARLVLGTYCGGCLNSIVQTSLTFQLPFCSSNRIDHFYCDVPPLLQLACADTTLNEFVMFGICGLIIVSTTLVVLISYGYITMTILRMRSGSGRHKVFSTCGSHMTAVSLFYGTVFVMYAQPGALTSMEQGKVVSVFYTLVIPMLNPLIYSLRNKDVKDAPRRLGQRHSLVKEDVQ
How it was run: (§1)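 Assay methods differ from source to source, frequently being transient luciferase assays in mammalian cell lines. For each receptor–molecule pair, the label responsive (active) applies when the original authors judged the measured signal statistically different from baseline, and non-responsive (inactive) applies otherwise.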

UniProt Q8VGV7 = target: T2, UniProt Q8VGV7
T2 sequence (whole entry): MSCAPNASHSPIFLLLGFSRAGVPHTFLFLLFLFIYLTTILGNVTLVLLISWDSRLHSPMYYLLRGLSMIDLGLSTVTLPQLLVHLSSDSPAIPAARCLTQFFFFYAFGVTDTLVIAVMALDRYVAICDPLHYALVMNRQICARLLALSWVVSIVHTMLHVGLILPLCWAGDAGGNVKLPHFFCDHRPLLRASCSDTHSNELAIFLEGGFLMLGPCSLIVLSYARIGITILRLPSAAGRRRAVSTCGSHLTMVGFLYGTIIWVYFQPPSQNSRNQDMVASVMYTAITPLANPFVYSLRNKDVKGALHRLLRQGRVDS
How it was run: as §1

UniProt Q8VGX3 = target: T3, UniProt Q8VGX3
T3 sequence (whole entry): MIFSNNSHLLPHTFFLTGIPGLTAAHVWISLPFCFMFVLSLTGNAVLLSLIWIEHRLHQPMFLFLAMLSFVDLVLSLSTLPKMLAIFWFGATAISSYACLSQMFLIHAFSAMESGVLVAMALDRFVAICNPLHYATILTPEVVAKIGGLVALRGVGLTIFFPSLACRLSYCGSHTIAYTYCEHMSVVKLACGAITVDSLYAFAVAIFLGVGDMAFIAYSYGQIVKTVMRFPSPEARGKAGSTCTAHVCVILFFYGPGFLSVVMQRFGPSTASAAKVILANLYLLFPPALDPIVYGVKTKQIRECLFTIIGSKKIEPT
How it was run: as §1

UniProt Q8VGX5 = target: T4, UniProt Q8VGX5
T4 sequence (whole entry): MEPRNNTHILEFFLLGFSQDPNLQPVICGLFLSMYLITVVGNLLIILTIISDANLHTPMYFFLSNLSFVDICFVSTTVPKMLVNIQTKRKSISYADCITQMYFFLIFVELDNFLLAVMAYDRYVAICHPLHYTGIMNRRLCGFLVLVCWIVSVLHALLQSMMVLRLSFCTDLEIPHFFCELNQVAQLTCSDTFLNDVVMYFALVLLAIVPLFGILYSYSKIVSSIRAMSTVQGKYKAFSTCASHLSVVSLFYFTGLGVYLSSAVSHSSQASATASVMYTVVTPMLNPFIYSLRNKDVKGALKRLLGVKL
How it was run: as §1

Q: How did the “odorant receptor agonist call” value (UniProt Q8VGU3) turn out when C1CCOC1 was run?
A: inactive

Q: What about the “odorant receptor agonist call” value (UniProt Q8VGV7) of the same compound?
A: inactive

Q: What about the “odorant receptor agonist call” value (UniProt Q8VGX3) of the same compound?
A: inactive

Q: What about the “odorant receptor agonist call” value (UniProt Q8VGX5) of the same compound?
A: inactive

Q: CCCCCCCCCC=CC=O was tested. Which “odorant receptor agonist call” value (UniProt Q8VGU3) did it give?
A: inactive

Q: And the “odorant receptor agonist call” value (UniProt Q8VGV7)?
A: inactive

Q: What about the “odorant receptor agonist call” value (UniProt Q8VGX3) of the same compound?
A: inactive

Q: What about the “odorant receptor agonist call” value (UniProt Q8VGX5) of the same compound?
A: inactive

Q: Which “odorant receptor agonist call” value (UniProt Q8VGU3) does the source give for CCSCC here?
A: inactive

Q: And the “odorant receptor agonist call” value (UniProt Q8VGV7)?
A: inactive

Q: What about the “odorant receptor agonist call” value (UniProt Q8VGX3) of the same compound?
A: inactive

Q: And the “odorant receptor agonist call” value (UniProt Q8VGX5)?
A: inactive

Q: What does the source list for Cc1ccc(C(C)C)c(O)c1?
A: odorant receptor agonist call (UniProt Q8VGU3): inactive; odorant receptor agonist call (UniProt Q8VGV7): inactive; odorant receptor agonist call (UniProt Q8VGX3): active; odorant receptor agonist call (UniProt Q8VGX5): inactive

Q: Which “odorant receptor agonist call” value (UniProt Q8VGU3) does the source give for CCC=CCCCCC=O here?
A: inactive

Q: What about the “odorant receptor agonist call” value (UniProt Q8VGV7) of the same compound?
A: inactive

Q: And the “odorant receptor agonist call” value (UniProt Q8VGX3)?
A: inactive

Q: And the “odorant receptor agonist call” value (UniProt Q8VGX5)?
A: inactive

Q: CCN(CC)CC was tested. Which “odorant receptor agonist call” value (UniProt Q8VGU3) did it give?
A: inactive

Q: And the “odorant receptor agonist call” value (UniProt Q8VGV7)?
A: inactive

Q: And the “odorant receptor agonist call” value (UniProt Q8VGX3)?
A: inactive

Q: What about the “odorant receptor agonist call” value (UniProt Q8VGX5) of the same compound?
A: inactive

Q: With CC(C)=CCCC(C)=CCOC(=O)C(C)C as the compound, how does the “odorant receptor agonist call” value (UniProt Q8VGU3) read?
A: inactive

Q: What about the “odorant receptor agonist call” value (UniProt Q8VGV7) of the same compound?
A: inactive

Q: And the “odorant receptor agonist call” value (UniProt Q8VGX3)?
A: inactive

Q: And the “odorant receptor agonist call” value (UniProt Q8VGX5)?
A: active

Q: Cc1ccc2c(c1)OCC(=O)CO2 was tested. Which “odorant receptor agonist call” value (UniProt Q8VGU3) did it give?
A: inactive

Q: What about the “odorant receptor agonist call” value (UniProt Q8VGV7) of the same compound?
A: inactive

Q: And the “odorant receptor agonist call” value (UniProt Q8VGX3)?
A: inactive

Q: What about the “odorant receptor agonist call” value (UniProt Q8VGX5) of the same compound?
A: inactive

Q: Which results are given for CCSSCC?
A: odorant receptor agonist call (UniProt Q8VGU3): inactive; odorant receptor agonist call (UniProt Q8VGV7): inactive; odorant receptor agonist call (UniProt Q8VGX3): inactive; odorant receptor agonist call (UniProt Q8VGX5): inactive

Q: What does the source list for CCCCCCCCCCCO?
A: odorant receptor agonist call (UniProt Q8VGU3): inactive; odorant receptor agonist call (UniProt Q8VGV7): inactive; odorant receptor agonist call (UniProt Q8VGX3): inactive; odorant receptor agonist call (UniProt Q8VGX5): inactive

Q: With O=C([O-])CCCCCCC(=O)[O-].[H+].[H+] as the compound, how does the “odorant receptor agonist call” value (UniProt Q8VGU3) read?
A: inactive

Q: What about the “odorant receptor agonist call” value (UniProt Q8VGV7) of the same compound?
A: inactive

Q: What about the “odorant receptor agonist call” value (UniProt Q8VGX3) of the same compound?
A: inactive

Q: What about the “odorant receptor agonist call” value (UniProt Q8VGX5) of the same compound?
A: inactive

Q: What does the source list for COc1cnccn1?
A: odorant receptor agonist call (UniProt Q8VGU3): inactive; odorant receptor agonist call (UniProt Q8VGV7): inactive; odorant receptor agonist call (UniProt Q8VGX3): inactive; odorant receptor agonist call (UniProt Q8VGX5): inactive

Q: CCCCCCCOC(=O)C(C)C was tested. Which “odorant receptor agonist call” value (UniProt Q8VGU3) did it give?
A: inactive

Q: What about the “odorant receptor agonist call” value (UniProt Q8VGV7) of the same compound?
A: inactive

Q: What about the “odorant receptor agonist call” value (UniProt Q8VGX3) of the same compound?
A: inactive

Q: What about the “odorant receptor agonist call” value (UniProt Q8VGX5) of the same compound?
A: inactive

Q: Which results are given for CC=C(C)C=O?
A: odorant receptor agonist call (UniProt Q8VGU3): inactive; odorant receptor agonist call (UniProt Q8VGV7): inactive; odorant receptor agonist call (UniProt Q8VGX3): inactive; odorant receptor agonist call (UniProt Q8VGX5): inactive

Q: With CCCCCC(=Cc1ccccc1)C(OC)OC as the compound, how does the “odorant receptor agonist call” value (UniProt Q8VGU3) read?
A: inactive

Q: What about the “odorant receptor agonist call” value (UniProt Q8VGV7) of the same compound?
A: inactive

Q: And the “odorant receptor agonist call” value (UniProt Q8VGX3)?
A: inactive

Q: And the “odorant receptor agonist call” value (UniProt Q8VGX5)?
A: inactive

Q: What does the source list for CNc1ccccc1C(=O)OC?
A: odorant receptor agonist call (UniProt Q8VGU3): inactive; odorant receptor agonist call (UniProt Q8VGV7): inactive; odorant receptor agonist call (UniProt Q8VGX3): inactive; odorant receptor agonist call (UniProt Q8VGX5): active

Q: For C=CC(C)=CCC=C(C)CCC=C(C)C, which “odorant receptor agonist call” value (UniProt Q8VGU3) is on record?
A: inactive

Q: What about the “odorant receptor agonist call” value (UniProt Q8VGV7) of the same compound?
A: inactive

Q: And the “odorant receptor agonist call” value (UniProt Q8VGX3)?
A: inactive

Q: What about the “odorant receptor agonist call” value (UniProt Q8VGX5) of the same compound?
A: inactive

— the M2OR odorant receptor database
